The full list was thinned out, with hits kept by preference.
UPR XBP1 act = activators of adaptive arm of unfolded protein response (XBP1). CHO-XBP1 luciferase reporter, IRE1-XBP1 UPR activation, luminescence; percent of tunicamycin response, DMSO as zero. 0.33% of 330,000 active. activation, % at 20 µM;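 active = versus positive control, 20 µM dose yields 30% or more activation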
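Assay system: IRE1-XBP1 luciferase reporter CHO line. Input: 1000 cells/well. Buffer or medium: F12 with 10% serum. Doses: 20 µM, 1% DMSO. Times: overnight seeding at 37 °C, 6 h compound treatment at 37 °C. Technique: Steady-Glo luciferase glow luminescence, 10 min after reagent addition.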
CHOP inhibitor = blocks CHOP induction under ER stress | CHO-K1 CHOP-promoter luciferase, tunicamycin-induced, 15-18 h | inhibition, % at 10 µM | 3.8% of 220,000 active;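 active = compounds that reduced the stress-induced luciferase reporter signal by more than about 70% of percent inhibition, limit read from the data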
GAA850 FXN act = increases GAA850 frataxin promoter reporter activity | HEK293 lucGAA850 FXN promoter luciferase reporter, 24 h; percent of 10 µM SAHA response | activation, % at 6 µM | 0.56% of 360,000 active;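 active = activation above the average of all compounds screened plus 3 SD, cutoff fixed separately per campaign, cut at about 7.5% in these data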
CHOP UPR activ = apoptotic UPR (CHOP) activation | CHO-CHOP luciferase reporter, luminescence; percent of tunicamycin response over DMSO baseline | activation, % at 10 µM | 0.34% of 330,000 active | AID 449763;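 active = at 10 µM dose, activation of 40% or more, normalized to positive control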
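Assay system: CHO-CHOP cells, stable luciferase reporter of PERK-eIF2a-CHOP signalling / Buffer or medium: F12 plus 10% serum / Compound dosing: one dose, 10 µM in 0.5% DMSO / Times: 6 h compound treatment, 37 °C / Technique: luciferase luminescence / Read-out: % reporter activation, DMSO baseline versus tunicamycin full activation / Benchmarks: tunicamycin and DMSO controls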
A number is an active result; 0 = inactive; - = not tested or not shown.

SMILES | UPR XBP1 act | CHOP inhibitor | GAA850 FXN act | CHOP UPR activ
Cc1ccc(NC2=CC(=O)C(=O)c3ccccc32)cc1 | 0 | 0 | 0 | 45
COc1ccc(Cc2noc(-c3ccc(C)cc3)n2)cc1 | 0 | 88 | 0 | 0
Cc1ccc(NS(=O)(=O)c2ccc(N3CCN(c4ccc(O)cc4)CC3)c([N+](=O)[O-])c2)c(C)c1 | 0 | 73 | 0 | 0
c1ccc(OCCOCCN2CCN(C(c3ccccc3)c3ccccc3)CC2)cc1 | 0 | 73 | 0 | 0
Cc1cn([C@H]2C[C@H](O)[C@@H](CNCc3cccn3-c3nccs3)O2)c(=O)[nH]c1=O | - | - | 0 | -
Cc1ccc2c(c1)-c1c(ssc1=S)C(C)(C)N2C(=O)c1ccco1 | 0 | 0 | 0 | 0
CC(C)NS(=O)(=O)c1ccc(OCC(=O)Nc2ccc3c(c2)OCO3)c(Cl)c1 | 0 | 70 | 0 | 0
COc1c(F)c(F)c(C(=O)Nc2ccc(-c3nc4ccccc4[nH]3)cc2)c(F)c1F | 0 | 83.3 | 0 | 0
CC(C)(C)c1ccc(/C=N/OCC(=O)NCc2ccccc2)cc1 | 0 | 0 | 0 | 0
Cc1ccc2oc(-c3ccc(C)c(NC(=O)Cc4cccs4)c3)nc2c1 | 0 | 0 | 0 | 0
Cc1cc(NS(=O)(=O)c2ccc(NC(=O)c3cc4cc(Br)ccc4oc3=O)cc2)no1 | 0 | 91.4 | 0 | 0
CNc1cc(C)c(C#N)c2nc3ccccc3n12 | 0 | - | 0 | 0
CC1(C)Cc2c(sc3nc(N/N=C/c4ccccc4)[nH]c(=O)c23)CO1 | 0 | 81 | 0 | 0
CC(=O)NC(C)(c1ccccc1)c1nc(-c2ccc(F)c(Cl)c2)cs1 (centres undefined) | - | - | 0 | -
CC(C)CC(=O)Nc1cc2nn(-c3ccccc3)nc2cc1Cl | 0 | 85.4 | 0 | 0
CC(=O)Nc1cc(-c2ccccc2)cn2c(-c3cccc(C(C)=O)c3)cnc12 | - | - | 0 | -
Oc1ccc(-c2nccc(-c3ccc(Cl)cc3Cl)n2)cc1 | 0 | 80 | 0 | 0
Cc1nn(Cc2c(Cl)cccc2Cl)c(Cl)c1/C=C/C(=O)OCC(=O)NCC(F)(F)F | 0 | 75 | 0 | 0
O=C(Nc1ccc(S(=O)(=O)NCc2ccccc2)cc1)Nc1ccc2c(c1)OCO2 | 0 | 84 | 0 | 0
C=CCNc1nc(-c2ccc([N+](=O)[O-])cc2)cs1 | 0 | 0 | 0 | 0
COc1ccc2nc(NC(=O)CC3Oc4ccccc4NC3=O)sc2c1 (centres undefined) | 0 | 75 | 0 | 0
O=c1c2ccccc2nc(COc2ccccc2)n1/N=C/c1cn[nH]c1-c1ccccc1 | 0 | 85 | 0 | 0
O=C(NN=C1C2CC3CC(C2)CC1C3)c1ccccc1O | 0 | 0 | 0 | 0
C=CCn1c(COc2ccccc2)nnc1SCc1ccc(C#N)cc1 | 0 | 0 | 0 | 0
CCOc1cc(/C=C2\CCCC(C(=O)C(F)(F)F)=C2O)ccc1O | 0 | 74.8 | 0 | 0
SMILES | UPR XBP1 act | CHOP inhibitor | GAA850 FXN act | CHOP UPR activ
COC(=O)c1ccc(N2CCN(S(=O)(=O)c3ccc(Br)cc3)CC2)c([N+](=O)[O-])c1 | 0 | 0 | 0 | 0
Cc1ccc(CNC(=O)c2ccc3nc4[nH]c5ccccc5c4nc3c2)cc1 | - | 93.8 | - | -
CN(C)S(=O)(=O)c1cccc(NC(=S)N/N=C/c2cc(Br)ccc2O)c1 | 0 | 72.3 | 0 | 0
N#Cc1c(NC(=S)NC(=O)c2ccccc2)sc2c1CCC2 | 0 | 0 | 0 | 0
CCC(=O)Nc1ccc(N2CCCCC2)c(C(=O)Nc2ccccc2C)c1 | 0 | 72 | 0 | 0
COC(=O)c1ccc2c(=O)n(Cc3ccco3)c(SCC(=O)Nc3ccccc3Cl)nc2c1 | 0 | 0 | 0 | 0
CC1=C(C(=O)N(C)C)CC(CC(=O)NC2CCCC2)C(=O)N1Cc1ccccc1 (centres undefined) | - | - | 0 | -
COc1ccccc1CNC(=O)COc1cc(O)c2c(c1)OC(C)(C)CC2=O | - | - | 0 | -
CCc1ccc(-c2nc(CSCC(=O)N3CCN(c4ccccn4)CC3)c(C)o2)cc1 | 0 | 86.0 | 0 | 0
CCc1ccc(OCCCC(=O)NCc2ccccc2)cc1 | 0 | 0 | 0 | 0
COc1cc2ccc(CC(N)=O)cc2cc1OC | - | - | 0 | -
CCOC(=O)c1ccccc1NC(=O)c1cccs1 | 0 | 92 | 0 | 0
CSc1ccc(S(=O)(=O)NCCOc2ccccc2C)cc1 | 0 | 72 | 0 | 0
CCC(=O)c1ccc(N2CCN(C(=O)c3ccccc3F)CC2)c(F)c1 | 0 | 0 | 0 | 0
CCOP(=O)(OCC)C(Nc1cccc(C(F)(F)F)c1)c1ccc(C)cc1 (centres undefined) | 0 | 0 | 0 | 0
Cc1cccc(S(=O)(=O)Nc2ccc(-c3nc4ccc(C)cc4s3)cc2)c1 | 0 | 0 | 0 | 0
O=C(N/N=C/c1cccnc1)c1cc2c(ccc3ccccc32)o1 | 0 | 91.3 | 0 | 0
CN1/C(=C\C(=O)COC(=O)CNC(=O)c2ccc3ccccc3c2)C(C)(C)c2ccccc21 | 0 | 0 | 0 | 0
Cc1ccc(-c2nnc(N3CCC(C)CC3)c3ccccc23)cc1C | 0 | 90 | 0 | 0
O=[N+]([O-])c1ccc2c(c1N1CCCCC1)=NC1(CCCCC1)[N+]=2[O-] | 0 | 0 | 0 | 0
Cc1cccc(N=C2NC(=O)S/C2=C\c2ccco2)c1 | 0 | 72 | 0 | 0
CNc1cnc(-c2ccc(F)c(F)c2F)cn1 | - | - | 0 | -
Cc1ccc(-c2nc(N)n(C(=O)Cc3ccccc3)n2)cc1 | 0 | 86 | 0 | 0
O=C(Nc1ccc(Cl)cc1)Nc1cccc(C(=O)O)c1 | 0 | 79.4 | 0 | 0
COC(=O)c1ccc2c(=O)n(Cc3ccco3)c(SCC(=O)Nc3cc(C)on3)nc2c1 | 0 | 91 | 0 | 0
SMILES | UPR XBP1 act | CHOP inhibitor | GAA850 FXN act | CHOP UPR activ
CN(C)c1nc(-c2ccc([N+](=O)[O-])cc2)cs1 | 0 | 71.6 | 0 | 0
Cc1ccc(C(=O)Nc2nnc(NC(=S)Nc3ccccc3)s2)cc1 | 0 | 70 | 0 | 0
NCCS(=O)O | - | 0 | - | -
COCCn1c(SCCCc2ccccc2)nc2c1c(=O)[nH]c(=O)n2C | 0 | 0 | 0 | 0
Nc1nc(Nc2ccc(Cl)cc2)nc(NCc2ccco2)c1[N+](=O)[O-] | 0 | 86 | 0 | 0
O=C(CN1C(=O)/C(=C\C=C\c2ccccc2)SC1=S)Nc1ccc(F)cc1 | 0 | 89 | 0 | 0
CS(=O)(=O)Nc1cccc(NC(=O)c2cccc3c(-c4ccc(F)c(F)c4)coc23)c1 | - | - | 0 | -
O=C(NCc1cccnc1)/C(=C\c1ccc(-c2cccc(Cl)c2)o1)S(=O)(=O)c1ccccc1 | - | 0 | 0 | -
CC(C)(C)c1ccc(CC(=O)N2CCC2(C)C(=O)NCc2ccc3c(c2)OCO3)cc1 (centres undefined) | - | - | 0 | -
Cc1ccc2nc(-c3ccc(NC(=O)CSc4nc(N)cc(=O)[nH]4)cc3)sc2c1 | 0 | 72.6 | 0 | 0
C=CCN=C1NN=C(c2cc(C)n(CCOC)c2C)CS1 | 0 | 79.9 | 0 | 0
CN(C(=O)c1cc2c(cc1Br)OCO2)c1cccc2ccccc12 | - | - | 0 | -
COc1ccccc1CNc1nc(Nc2cccc(-c3cnco3)c2)c2sccc2n1 | - | - | 0 | -
CCOC(=O)C1C(C(=O)OCC)C2C(=O)C3C(C(=O)OCC)C(C(=O)OCC)C3C(=O)C12 (centres undefined) | - | - | 0 | -

Source: PubChem BioAssay
